Results reported in ChEMBL document CHEMBL2375276, “Antibacterial oxazolidinone analogues having a N-hydroxyacetyl-substituted seven-membered [1,2,5]triazepane or [1,2,5]oxadiazepane C-ring unit” (Eur J Med Chem, 2013).
Converted amounts (≈) assume the structure as drawn.

Columns and labels:
Cytochrome P450 2C9 = Cytochrome P450 2C9 (Homo sapiens, UniProt P11712); test: Inhibition of human CYP2C9 assessed as tolbutamide hydroxylation after 20 mins by LC/MS/MS analysis; type: ADME
Outline: (§1)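 Human liver microsomes (0.2 mg protein/mL) with 1 mM NADPH in 50 mM HEPES pH 7.4, 10 mM MgCl2, 0.1 mM EDTA. After centrifugation, supernatant metabolite measured by LC/MS/MS. Standard curve from authentic metabolite cocktail added to unincubated reaction mix.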

Staphylococcus aureus [1] = test: Antibacterial activity against Staphylococcus aureus Smith assessed as growth inhibition by CLSI broth microdilution method; type: functional
Outline: (§2)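 MIC by CLSI broth microdilution in cation-adjusted Mueller-Hinton broth; S. pneumoniae medium supplemented with 5% lysed horse blood.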

MAO-B = target: T1, MAO-B (Rattus norvegicus, UniProt P19643); test: Inhibition of MAO-B in rat forebrain using [14C]PEA as substrate at 30 uM incubated for 20 mins prior to substrate addition measured after 10 mins by liquid scintillation counting analysis relative to control; type: tissue-based; conditions: probe [14C]PEA
T1 sequence (P19643 whole entry): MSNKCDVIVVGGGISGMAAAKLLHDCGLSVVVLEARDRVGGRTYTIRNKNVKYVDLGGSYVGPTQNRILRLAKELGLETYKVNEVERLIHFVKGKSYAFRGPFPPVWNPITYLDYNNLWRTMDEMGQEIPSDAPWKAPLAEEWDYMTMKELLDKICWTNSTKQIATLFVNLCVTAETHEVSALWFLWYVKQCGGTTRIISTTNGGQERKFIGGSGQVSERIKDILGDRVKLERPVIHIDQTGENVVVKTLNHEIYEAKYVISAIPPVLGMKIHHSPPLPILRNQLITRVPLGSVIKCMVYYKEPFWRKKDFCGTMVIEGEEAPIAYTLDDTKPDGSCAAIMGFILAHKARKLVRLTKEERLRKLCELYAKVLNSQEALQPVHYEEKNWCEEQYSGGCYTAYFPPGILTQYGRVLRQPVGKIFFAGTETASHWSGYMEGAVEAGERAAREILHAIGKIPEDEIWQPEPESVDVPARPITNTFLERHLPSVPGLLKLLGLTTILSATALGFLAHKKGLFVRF

MAO-A = target: T2, MAO-A (Rattus norvegicus, UniProt P21396); test: Inhibition of MAO-A in rat forebrain using [14C]5-HT as substrate at 30 uM incubated for 20 mins prior to substrate addition measured after 5 mins by liquid scintillation counting analysis relative to control; type: tissue-based; conditions: probe [14C]5-HT
T2 sequence (P21396 whole entry): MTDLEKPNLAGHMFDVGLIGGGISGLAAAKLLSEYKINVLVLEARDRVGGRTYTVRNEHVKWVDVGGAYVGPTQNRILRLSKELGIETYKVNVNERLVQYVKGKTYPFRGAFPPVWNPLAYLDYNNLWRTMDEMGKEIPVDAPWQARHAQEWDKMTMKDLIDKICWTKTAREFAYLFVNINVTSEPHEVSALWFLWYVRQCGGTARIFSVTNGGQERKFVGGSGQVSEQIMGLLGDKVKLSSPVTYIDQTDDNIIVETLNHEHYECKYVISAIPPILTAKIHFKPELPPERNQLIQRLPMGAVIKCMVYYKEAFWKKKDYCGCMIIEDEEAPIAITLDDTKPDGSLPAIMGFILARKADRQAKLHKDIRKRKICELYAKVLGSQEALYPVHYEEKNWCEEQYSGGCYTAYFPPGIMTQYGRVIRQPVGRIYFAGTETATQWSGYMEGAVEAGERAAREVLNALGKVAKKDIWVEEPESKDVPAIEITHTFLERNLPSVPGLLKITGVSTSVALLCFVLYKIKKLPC

Cytochrome P450 2D6 = Cytochrome P450 2D6 (Homo sapiens, UniProt P10635); test: Inhibition of human CYP2D6 assessed as dextromethorphan O-demethylation after 20 mins by LC/MS/MS analysis; type: ADME; outline: as §1
Staphylococcus aureus [2] = test: Antibacterial activity against linezolid-resistant Staphylococcus aureus NRS271 assessed as growth inhibition by CLSI broth microdilution method; type: functional
Outline: (§3)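 MIC by CLSI broth microdilution in cation-adjusted Mueller-Hinton broth. Lowest concentration inhibiting growth taken as MIC.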

Staphylococcus aureus [3] = test: Antibacterial activity against methicillin-resistant Staphylococcus aureus SR3637 infected in JCL/ICR mouse systemic infection model assessed as mortality administered as iv measured over 7 days; type: functional; conditions: 168 h
Outline: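 Five-week-old male JCL/ICR mice (20–25 g), five per group. Infected intraperitoneally with 0.5 or 1.0 mL bacterial suspension (about 100× LD50). Intravenous dosing 1 h post-infection. Mortality followed 7 days; ED50 with 95% confidence limits by logit method.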

Enterococcus faecalis = test: Antibacterial activity against Enterococcus faecalis SR1004 clinical isolate assessed as growth inhibition by CLSI broth microdilution method; type: functional; outline: as §2
Streptococcus pneumoniae = test: Antibacterial activity against Streptococcus pneumoniae SR26207 clinical isolate assessed as growth inhibition by CLSI broth microdilution method; type: functional; outline: as §2
Enterococcus faecium = test: Antibacterial activity against Enterococcus faecium SR7940 clinical isolate assessed as growth inhibition by CLSI broth microdilution method; type: functional; outline: as §2
Staphylococcus aureus [4] = test: Antibacterial activity against methicillin-resistant Staphylococcus aureus SR3637 assessed as growth inhibition by CLSI broth microdilution method; type: functional; outline: as §3
Haemophilus influenzae = test: Antibacterial activity against Haemophilus influenzae SR27914 clinical isolate assessed as growth inhibition by CLSI broth microdilution method; type: functional
Outline: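 MIC by CLSI broth microdilution using Haemophilus test medium.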

Moraxella catarrhalis = test: Antibacterial activity against Moraxella catarrhalis SR26840 clinical isolate assessed as growth inhibition by CLSI broth microdilution method; type: functional; outline: as §2
Staphylococcus aureus [5] = test: Antibacterial activity against methicillin-resistant Staphylococcus aureus SR3637 infected in JCL/ICR mouse systemic infection model assessed as mortality administered as po measured over 7 days; type: functional; conditions: 168 h
Outline: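 Five-week-old male JCL/ICR mice (20–25 g), five per group. Infected intraperitoneally with 0.5 or 1.0 mL bacterial suspension (about 100× LD50). Oral dosing 1 h post-infection. Mortality followed 7 days; ED50 with 95% confidence limits by logit method.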

Cytochrome P450 3A4 = Cytochrome P450 3A4 (Homo sapiens, UniProt P08684); test: Inhibition of human CYP3A4 assessed as terfenadine hydroxylation after 20 mins by LC/MS/MS analysis; type: ADME; outline: as §1
Cytochrome P450 1A2 = target: T3, Cytochrome P450 1A2 (Homo sapiens, UniProt P05177); test: Inhibition of human CYP1A2 assessed as ethoxyresorufin O-deethylation after 20 mins by fluorescence plate reader analysis; type: ADME
T3 sequence (P05177 whole entry): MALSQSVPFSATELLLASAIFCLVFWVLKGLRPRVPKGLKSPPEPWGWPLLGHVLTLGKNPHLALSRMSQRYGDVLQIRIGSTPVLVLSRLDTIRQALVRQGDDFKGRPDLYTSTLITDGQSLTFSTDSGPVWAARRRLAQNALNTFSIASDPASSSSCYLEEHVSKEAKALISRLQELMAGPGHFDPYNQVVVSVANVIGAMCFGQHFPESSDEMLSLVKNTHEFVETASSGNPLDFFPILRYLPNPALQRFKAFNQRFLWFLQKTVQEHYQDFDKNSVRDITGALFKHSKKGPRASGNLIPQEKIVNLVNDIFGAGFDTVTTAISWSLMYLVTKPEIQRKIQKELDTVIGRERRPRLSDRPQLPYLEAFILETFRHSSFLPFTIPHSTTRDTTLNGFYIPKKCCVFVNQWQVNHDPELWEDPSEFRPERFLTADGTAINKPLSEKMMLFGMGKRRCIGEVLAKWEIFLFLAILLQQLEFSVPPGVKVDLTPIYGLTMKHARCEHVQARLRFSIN
Outline: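 Human liver microsomes (0.2 mg protein/mL) with 1 mM NADPH in 50 mM HEPES pH 7.4, 10 mM MgCl2, 0.1 mM EDTA. After centrifugation, supernatant read on a fluorescence plate reader. Standard curve from authentic metabolite added to unincubated reaction mix.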

Staphylococcus aureus [6] = test: Antibacterial activity against Staphylococcus aureus SR20549 clinical isolate assessed as growth inhibition by CLSI broth microdilution method; type: functional; outline: as §2

Sequence of Cytochrome P450 2D6 (P10635 whole entry): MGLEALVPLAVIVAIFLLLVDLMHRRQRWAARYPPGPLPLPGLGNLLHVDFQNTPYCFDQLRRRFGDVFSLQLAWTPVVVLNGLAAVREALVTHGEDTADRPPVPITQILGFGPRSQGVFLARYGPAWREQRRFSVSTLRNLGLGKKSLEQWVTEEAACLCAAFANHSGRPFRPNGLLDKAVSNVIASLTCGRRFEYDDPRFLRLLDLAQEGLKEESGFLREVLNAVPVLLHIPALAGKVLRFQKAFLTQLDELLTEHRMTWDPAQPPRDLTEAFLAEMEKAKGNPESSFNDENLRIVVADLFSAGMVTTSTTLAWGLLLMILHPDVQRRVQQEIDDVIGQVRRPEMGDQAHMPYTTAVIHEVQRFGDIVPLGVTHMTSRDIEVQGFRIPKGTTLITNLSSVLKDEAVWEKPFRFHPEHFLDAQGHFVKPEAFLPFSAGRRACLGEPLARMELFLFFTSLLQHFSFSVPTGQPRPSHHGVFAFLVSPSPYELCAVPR
Sequence of Cytochrome P450 3A4 (P08684 whole entry): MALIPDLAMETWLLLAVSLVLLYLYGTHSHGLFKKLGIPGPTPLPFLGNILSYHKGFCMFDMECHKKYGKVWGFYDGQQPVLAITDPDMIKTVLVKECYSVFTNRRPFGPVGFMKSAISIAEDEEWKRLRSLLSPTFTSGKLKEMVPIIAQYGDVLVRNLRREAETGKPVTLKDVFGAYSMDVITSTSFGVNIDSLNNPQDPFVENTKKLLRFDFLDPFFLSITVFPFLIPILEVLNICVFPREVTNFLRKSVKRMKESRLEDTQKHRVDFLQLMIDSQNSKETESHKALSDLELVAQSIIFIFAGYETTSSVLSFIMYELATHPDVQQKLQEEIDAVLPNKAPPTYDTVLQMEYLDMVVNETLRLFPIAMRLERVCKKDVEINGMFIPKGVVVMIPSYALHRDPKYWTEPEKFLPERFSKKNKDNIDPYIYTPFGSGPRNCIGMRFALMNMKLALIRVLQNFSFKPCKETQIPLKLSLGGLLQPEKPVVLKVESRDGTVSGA
Sequence of Cytochrome P450 2C9 (P11712 whole entry): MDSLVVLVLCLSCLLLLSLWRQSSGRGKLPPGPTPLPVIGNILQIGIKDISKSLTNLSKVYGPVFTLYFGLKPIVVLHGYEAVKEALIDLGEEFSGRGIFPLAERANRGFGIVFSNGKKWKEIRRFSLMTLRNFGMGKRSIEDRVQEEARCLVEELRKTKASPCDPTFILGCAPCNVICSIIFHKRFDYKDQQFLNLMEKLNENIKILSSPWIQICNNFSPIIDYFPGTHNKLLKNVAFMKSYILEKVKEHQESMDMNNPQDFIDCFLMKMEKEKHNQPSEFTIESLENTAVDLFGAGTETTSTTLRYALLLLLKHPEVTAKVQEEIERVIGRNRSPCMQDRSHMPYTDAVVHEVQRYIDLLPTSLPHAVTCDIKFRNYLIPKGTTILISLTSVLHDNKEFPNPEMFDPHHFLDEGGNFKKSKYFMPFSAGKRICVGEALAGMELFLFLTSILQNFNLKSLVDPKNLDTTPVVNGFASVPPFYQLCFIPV

Structure (SMILES) | IC50 (Cytochrome P450 2C9) [µM] | MIC (Staphylococcus aureus [1]) [µg/mL] | inhibition at 10 min, 30 µM (MAO-B) [%] | inhibition at 5 min, 30 µM (MAO-A) [%] | IC50 (Cytochrome P450 2D6) [µM] | MIC (Staphylococcus aureus [2]) [µg/mL] | ED50 (Staphylococcus aureus [3]) [mg/kg] | MIC (Enterococcus faecalis) [µg/mL] | MIC (Streptococcus pneumoniae) [µg/mL] | MIC (Enterococcus faecium) [µg/mL] | MIC (Staphylococcus aureus [4]) [µg/mL] | MIC (Haemophilus influenzae) [µg/mL] | MIC (Moraxella catarrhalis) [µg/mL] | ED50 (Staphylococcus aureus [5]) [mg/kg] | IC50 (Cytochrome P450 3A4) [µM] | IC50 (Cytochrome P450 1A2) [µM] | MIC (Staphylococcus aureus [6]) [µg/mL]
CC(=O)NC[C@H]1CN(c2ccc(N3CCN(C(=O)CO)CC3)c(F)c2)C(=O)O1 [EPEREZOLID] | > 20 | 1 (≈ 2.54 µM) | 20.2 | 53.6 | > 20 | 32 (≈ 81.1 µM) | 1.85 | 1 (≈ 2.54 µM) | 0.125 (≈ 0.317 µM) | 2 (≈ 5.07 µM) | 1 (≈ 2.54 µM) | 4 (≈ 10.1 µM) | 8 (≈ 20.3 µM) | 4.76 | > 20 | > 20 | 1 (≈ 2.54 µM)
CC(=O)NC[C@H]1CN(c2ccc(N3CCOCC3)c(F)c2)C(=O)O1 [LINEZOLID] | > 20 |  | 70.4 | 61.3 | > 20 | 32 (≈ 94.9 µM) | 1.73 |  |  | 2 (≈ 5.93 µM) |  | 16 (≈ 47.4 µM) | 8 (≈ 23.7 µM) | 2.02 | > 20 | > 20 | 
